Laboratory results from PubChem BioAssay.
Records with an inconclusive call do not appear. Calls of active or inactive are those of the source.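 Rule for the calls, unless noted: active = viability increase at or above a cutoff of the median across tested compounds plus 3 SD (cut at about 8.5% in these data, passing the limit was not always enough); inconclusive = some gains above the cutoff, reason not given; inactive = the rest.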

What was measured:
[1] = OD615 S. cerevisiae growth inhibition, permissive medium, pilot counter-assay, permissive growth control for S. cerevisiae lifespan shortening project (AID 705;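 active = growth inhibition above 25% in both replicates, a cutoff set 3 SD above the mean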); settings: OD615, 24 h, at 10 µM, hits give high values
Method in brief: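 assay system = Saccharomyces cerevisiae strain carrying genetically modified DeaD replicative-lifespan system | technique = absorbance (optical density) at 615 nm | buffer or medium = permissive raffinose/galactose medium | timing = cells pre-grown 4 h, then 24 h compound exposure, 30 °C humidified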

[2] = Restrictive medium S. cerevisiae growth inhibition, OD615, pilot screen of yeast lifespan reduction project, restrictive growth control (AID 706;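 active = growth inhibition above a set limit, 3 SD over mean compound inhibition, in both replicates, cut at about 43% in these data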;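 note: modified DeaD lifespan yeast strain shifted to restrictive glucose medium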); settings: OD615, 48 h, at 10 µM, hits give high values
Method in brief: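 System: modified S. cerevisiae. Buffer or medium: CSMM-D glucose medium. Incubation: 4 h pre-growth plus 48 h compound exposure, 30 °C. Detection: absorbance (optical density) measured at 615 nm.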

[3] = viability gain of MRP-1-high H69AR cells under doxorubicin, pilot screen, MRP-1 activator project, CellTiter-Glo, duplicate (AID 807); settings: H69AR viability with doxorubicin, CellTiter-Glo luminescence; at 10 µM; hits give high values;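 note: compound pretreatment 18-22 h then 72 h combined with doxorubicin; 0% = doxorubicin alone and 100% = vehicle without doxorubicin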
[4] = growth suppression of beta-catenin knockout HCT116, pilot screen, human colon tumor cells (AID 823;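 active = cell viability at or below a set limit in both duplicate runs, the limit being the all-compound median minus 4 SD, cut at about 23% in these data, passing the limit was not always enough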;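 note: 0% = wells killed by 20 µM Hyamine and 100% = untreated DMSO cell wells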); settings: CellTiter-Glo, 60 h, at 10 µM, hits give low values
[5] = inhibitors of the yeast RAM network, pilot screen, dse1pr::URA3 reporter, 5-FOA selection (AID 869;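 active = inhibition over a set limit, the all-compound mean plus 3 SD, in both replicate runs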;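 note: 0% = DMSO wells with no growth and 100% = 10 µM 1-NA-PP1 with full growth; RAM network block rescues cells from 5-FOA so hits raise OD615 growth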); settings: S. cerevisiae dse1pr::URA3 5-FOA growth, OD615, 2 d; at 10 µM; hits give high values; strain carries analog-sensitive mutant Cbk1 kinase
[6] = RAM signaling pathway blockade in yeast – S. cerevisiae, Pdr1DBD-CYC8 efflux-inhibited sensitized strain, primary screen (AID 1298;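 active = RAM network inhibition above 8.4% in each of two replicates, 3 SD over the compound average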;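 note: 0% = DMSO untreated cells without growth and 100% = 10 µM 1-NA-PP1 full growth; higher means more yeast growth rescued from 5-FOA killing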); settings: S. cerevisiae cbk1-as DSE1-URA3 strain, 5-FOA growth OD615, 2 d; at 50 µM; hits give high values

CCOC(=O)C1=CSC2=NS(=O)(=O)CCN12
inactive: growth inhibition [1] 3.57% | growth inhibition [2] -2.12% | viability increase [3] -2.36% | viability [4] 97.7% | inhibition [5] 2.31% | RAM network inhibition [6] -0.32%

O=C(CS(=O)(=O)c1c[nH]c2ccccc12)Nc1ccc2c(c1)OCCO2
inactive: growth inhibition [1] -12.2% | growth inhibition [2] -1.07% | viability increase [3] -3.49% | viability [4] 95.7% | inhibition [5] 2.55% | RAM network inhibition [6] 1.93%

CC(=O)c1c(C)n(-c2ccc(N(C)C)cc2)c2ccc(OCC(N)=O)cc12
inactive: growth inhibition [1] -8.79% | growth inhibition [2] -6.18% | viability increase [3] -4.87% | viability [4] 84.8% | inhibition [5] 2.3% | RAM network inhibition [6] 6.29%

Cc1ccc(C)c(S(=O)(=O)Nc2ccccc2C(=O)Nc2cc(C)on2)c1
inactive: growth inhibition [1] -32.7% | growth inhibition [2] -4.75% | viability increase [3] -3.6% | viability [4] 77.3% | inhibition [5] 2.54% | RAM network inhibition [6] 6.23%

COCCCNC(=O)c1cc2c(=O)n(C)c3ccccc3c2n1C
inactive: growth inhibition [1] -7.96% | growth inhibition [2] -5.92% | viability increase [3] -7.13% | viability [4] 36.5% | inhibition [5] 0.345% | RAM network inhibition [6] 4.4%

CC(=O)Nc1cc(OC(=O)c2ccco2)cc(OC(=O)c2ccco2)c1
inactive: growth inhibition [1] -22.3% | growth inhibition [2] 3.33% | viability increase [3] -2.27% | viability [4] 103% | inhibition [5] 1.36% | RAM network inhibition [6] 5.4%

CC1CCN(C(=O)CSc2nc(N)c3c4c(sc3n2)CN(C)CC4)CC1
inactive: growth inhibition [1] -10.2% | growth inhibition [2] 12.6% | viability increase [3] -3.86% | viability [4] 102% | inhibition [5] 0.905% | RAM network inhibition [6] 2.24%

O=C(Nc1ccc(Br)cc1Cl)c1cnccn1
inactive: growth inhibition [1] 1.88% | growth inhibition [2] -0.415% | viability increase [3] -0.71% | viability [4] 84.1% | inhibition [5] 1.97% | RAM network inhibition [6] 2.32%

Cc1cccc(NC(=O)Cn2cnc3c(cnn3-c3ccc(F)cc3)c2=O)c1C
inactive: growth inhibition [1] -1.04% | growth inhibition [2] -2.65% | viability increase [3] -8.31% | viability [4] 29.6% | inhibition [5] 0.735% | RAM network inhibition [6] 2.47%

COc1ccc(NC2=NCC(=O)N2c2ccccc2)c(OC)c1
inactive: growth inhibition [1] -19.2% | growth inhibition [2] -5.42% | viability increase [3] -0.89% | viability [4] 91.5% | inhibition [5] 1.15% | RAM network inhibition [6] 5.45%

CC(C)N(C(=O)C1CC(=O)OC12CCCCC2)C(C)C (stereo unspecified)
inactive: growth inhibition [1] 1.46% | growth inhibition [2] 3.32% | viability increase [3] -0.41% | viability [4] 99.1% | inhibition [5] 1.32% | RAM network inhibition [6] 0.1%

Cc1ccc(S(=O)(=O)c2nc(-c3cccs3)oc2SCC(N)=O)cc1
inactive: growth inhibition [1] -8.57% | growth inhibition [2] 10.4% | viability increase [3] -2.87% | viability [4] 106% | inhibition [5] -0.475% | RAM network inhibition [6] 3.22%

Cc1ccc2c(c1)c(C)c(C)n2CC(O)Cn1nnc2ccccc21 (stereo unspecified)
inactive: growth inhibition [1] -9.66% | growth inhibition [2] -5.1% | viability increase [3] -5.06% | viability [4] 82.3% | inhibition [5] 0.335% | RAM network inhibition [6] 2.28%

CCOC(=O)CNC(=O)c1cn(C)c(=O)c2cc(OC)c(OC)cc12
inactive: growth inhibition [1] -29.2% | growth inhibition [2] -3.25% | viability increase [3] -2.81% | viability [4] 86.5% | inhibition [5] 0.24% | RAM network inhibition [6] 2.87%

Cn1c(=O)[nH]c(=O)c2c1nc(Sc1ncccn1)n2CCCc1ccccc1
inactive: growth inhibition [1] -10.3% | growth inhibition [2] -9.67% | viability increase [3] -4.15% | viability [4] 97% | inhibition [5] 1.43% | RAM network inhibition [6] 7.26%

CCn1cc(C(=O)NC2CCCCCC2)c2cc(OC)c(OC)cc2c1=O
inactive: growth inhibition [1] -29.2% | growth inhibition [2] 1.87% | viability increase [3] -3.91% | viability [4] 76.3% | inhibition [5] 2.02% | RAM network inhibition [6] 4.11%

Cc1c(Cl)cccc1NC(=O)CCN1CCCC(C)C1 (stereo unspecified)
inactive: growth inhibition [1] -12.9% | growth inhibition [2] 3.83% | viability increase [3] -3.58% | viability [4] 94.7% | inhibition [5] 2.28% | RAM network inhibition [6] 3.43%

CCC(=O)Nc1cc(C)c(NC(=O)c2ccco2)cn1
inactive: growth inhibition [1] -18.1% | growth inhibition [2] -13.9% | viability increase [3] 0.56% | viability [4] 98.5% | inhibition [5] 1.52% | RAM network inhibition [6] 4.21%

Cc1ccc(-c2nc(S(=O)(=O)c3ccc(F)cc3)c(SCC(=O)NCC3CCCO3)o2)cc1 (stereo unspecified)
inactive: growth inhibition [1] -6.27% | growth inhibition [2] 1.93% | viability increase [3] -6.02% | viability [4] 93.6% | inhibition [5] 0.14% | RAM network inhibition [6] 0.57%

O=C(CCS(=O)(=O)c1ccccc1)Nc1nc2c(s1)COc1ccccc1-2
inactive: growth inhibition [1] -11.8% | growth inhibition [2] -10.9% | viability increase [3] -8.46% | inhibition [5] 1.32% | RAM network inhibition [6] 3.55%
active: viability [4] 5.88%

CCOc1ccccc1NC(=O)CSc1nnc(-c2cnccn2)n1C
inactive: growth inhibition [1] -24.8% | growth inhibition [2] -1.53% | viability increase [3] -3.17% | viability [4] 91.8% | inhibition [5] 3.12% | RAM network inhibition [6] 5.04%

N#Cc1c(N)nc2c(c1-c1ccc3c(c1)OCO3)CCCCCC2
inactive: growth inhibition [1] -18% | growth inhibition [2] -4.1% | viability increase [3] -5.55% | viability [4] 84.8% | inhibition [5] 2.68% | RAM network inhibition [6] 6.96%

NC(=O)C1CCN(C(=O)CCCCCn2c(=O)[nH]c3ccsc3c2=O)CC1
inactive: growth inhibition [1] -14% | growth inhibition [2] -8.6% | viability increase [3] -3.22% | viability [4] 96.4% | inhibition [5] 0.97% | RAM network inhibition [6] 3.54%

O=C1CC(N2CCN(Cc3ccc4c(c3)OCO4)CC2)C(=O)N1Cc1ccc(N2CCCC2=O)cc1 (stereo unspecified)
inactive: growth inhibition [1] -28.2% | growth inhibition [2] -0.61% | viability increase [3] -1.61% | viability [4] 90.3% | inhibition [5] 2.29% | RAM network inhibition [6] 7.63%

CS(=O)(=O)c1nc(-c2cccs2)cc(C(F)(F)F)n1
inactive: growth inhibition [1] -22.6% | growth inhibition [2] 1.86% | viability increase [3] -8.04% | viability [4] 53.4% | inhibition [5] 2.05% | RAM network inhibition [6] -0.11%

CSc1nc(SCC(=O)NCc2ccco2)c2c3c(sc2n1)COC(C)(C)C3
inactive: growth inhibition [1] -11.7% | growth inhibition [2] -6.08% | viability increase [3] -8.04% | viability [4] 33.9% | inhibition [5] 2.8% | RAM network inhibition [6] 7.62%

CCN(CC)C(=O)CSc1nnc(-c2ccccc2)n1N
inactive: growth inhibition [1] 3.57% | growth inhibition [2] -0.035% | viability increase [3] -2.74% | viability [4] 93.3% | inhibition [5] 0.76% | RAM network inhibition [6] -0.62%

O=C(CSc1oc(-c2ccc(F)cc2)nc1S(=O)(=O)c1ccccc1)NCC1CCCO1 (stereo unspecified)
inactive: growth inhibition [1] -15.8% | growth inhibition [2] 4.17% | viability increase [3] -5.58% | viability [4] 90.8% | inhibition [5] 2.46% | RAM network inhibition [6] 6.86%

CCOC(=O)c1cc(NC(=O)OC)c(C)nc1C
inactive: growth inhibition [1] -4.66% | growth inhibition [2] 4.23% | viability increase [3] -2.65% | viability [4] 106% | inhibition [5] 0.81% | RAM network inhibition [6] 3.38%

O=C(NCc1ccc2c(c1)OCO2)C1CCN(c2ccc(S(=O)(=O)N3CCCC3)cc2)CC1
inactive: growth inhibition [1] -20.2% | growth inhibition [2] -1.93% | viability increase [3] -6.29% | viability [4] 65.5% | inhibition [5] 3.25% | RAM network inhibition [6] 4.72%

CNC(=O)c1ccc(-c2sc3nc(N4CCOCC4)c4c(c3c2N)CCCC4)o1
inactive: growth inhibition [1] 0.875% | growth inhibition [2] 17.2% | viability increase [3] -7.88% | viability [4] 39.6% | inhibition [5] -0.54% | RAM network inhibition [6] 5.11%

Cc1cc(C)c(C)c(S(=O)(=O)Nc2ccccc2C(=O)NCCCn2ccnc2)c1C
inactive: growth inhibition [1] -28% | growth inhibition [2] 12.5% | viability increase [3] -5.57% | viability [4] 70.2% | inhibition [5] 0.75% | RAM network inhibition [6] 0.27%

Cc1ccccc1C(=O)Nc1nnc(-c2ccc(F)cc2)o1
inactive: growth inhibition [1] -3.21% | growth inhibition [2] 11.5% | viability increase [3] -2.91% | viability [4] 33% | inhibition [5] 0.6% | RAM network inhibition [6] 4.65%

COc1ccc(-c2nc(N3CCOCC3)nc3n[nH]c(N)c23)cc1
inactive: growth inhibition [1] -5.32% | growth inhibition [2] 14.9% | viability increase [3] -6.84% | viability [4] 74.7% | inhibition [5] 0.26% | RAM network inhibition [6] 3.37%

COc1cc2[nH]c(=O)n(CCC(=O)N3CCN(c4cccc(C)c4C)CC3)c(=O)c2cc1OC
inactive: growth inhibition [1] 2.25% | growth inhibition [2] -5.83% | viability increase [3] -5.18% | viability [4] 84.2% | inhibition [5] 0.615% | RAM network inhibition [6] 5.67%

CCCCCn1c(CNC(=O)COC)nc2ccccc21
inactive: growth inhibition [1] -2.62% | growth inhibition [2] -2.4% | viability increase [3] -2.9% | viability [4] 95.4% | inhibition [5] 0.855% | RAM network inhibition [6] 2.97%

COc1cc(OC)cc(C(=O)Nc2cc(NC(=O)c3ccco3)ccc2OC)c1
inactive: growth inhibition [1] -15.4% | growth inhibition [2] 3.21% | viability increase [3] -5.63% | viability [4] 88.8% | inhibition [5] 1.21% | RAM network inhibition [6] 2.66%

CCOc1cccc2c1OC1(C)CC2NC(=O)N1c1cccc(Cl)c1 (stereo unspecified)
inactive: growth inhibition [1] -12% | growth inhibition [2] 5.29% | viability increase [3] -1.53% | viability [4] 99.2% | inhibition [5] -0.045% | RAM network inhibition [6] 5.25%

CCOc1ccc(N(CC(=O)NC2CCCCCC2)S(=O)(=O)c2c(C)noc2C)cc1
inactive: growth inhibition [1] -4.29% | growth inhibition [2] -1.42% | viability increase [3] -6.44% | viability [4] 44.8% | inhibition [5] 3.02% | RAM network inhibition [6] 5.55%

CCOC(=O)C1CCCN(C(=O)CC(C)c2ccccc2)C1 (stereo unspecified)
inactive: growth inhibition [1] -14.4% | growth inhibition [2] -0.005% | viability increase [3] -1.25% | viability [4] 104% | inhibition [5] 1.57% | RAM network inhibition [6] 3.91%

CCn1cc(C(=O)N2CCN(c3ccccn3)CC2)c2cc(OC)c(OC)cc2c1=O
inactive: growth inhibition [1] -18% | growth inhibition [2] -7.93% | viability increase [3] -4.32% | viability [4] 104% | inhibition [5] 0.495% | RAM network inhibition [6] 6.02%
